We go through 13 compounds from ChEMBL document CHEMBL4219168, “Design, synthesis, and evaluation of l-cystine diamides as l-cystine crystallization inhibitors for cystinuria” (Bioorg Med Chem Lett, 2018).

Assay [1] deals with Cystine. The assay is described as follows: Inhibition of L-cystine crystallization assessed as increase in apparent aqueous solubility at 2 to 10 uM after 72 hrs by fluorescence assay. A digest of the protocol:
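Supersaturated L-cystine in Millipore water was spiked 1:100 with 1 mM or 200 μM diamide stock, giving final 10 μM or 2 μM. Mixtures were held at 25 °C for 72 h. Apparent L-cystine solubility was then read with an in-house fluorescence assay. CDME served as positive control and water as blank.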

The test system of assay [2] is Cystine. The assay is described as follows: Inhibition of L-cystine crystallization assessed as increase in apparent aqueous solubility at 2 to 10 uM after 72 hrs by fluorescence assay relative to CDME.
Assay [3] has as its system Cystine. Nature of the assay: Inhibition of L-cystine crystallization assessed as increase in apparent aqueous solubility after 72 hrs by fluorescence assay. In a few lines:
(§1)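 Dose-response curves were run in supersaturated aqueous L-cystine, with apparent solubility read by fluorescence assay. EC2x is the effective concentration that doubles the apparent solubility of L-cystine in water. The ratio is the potency gain over the CDME control.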

Assay [4] deals with Cystine. The assay is described as follows: Inhibition of L-cystine crystallization assessed as increase in apparent aqueous solubility after 72 hrs by fluorescence assay relative to CDME. A digest of the protocol: as §1

The source made the active and inactive calls. No cut-off for these calls is given here.

For `CCN(CC)C(=O)[C@H](CSSC[C@H](NC)C(=O)N(CC)CC)NC`, the inhibition result in assay [1] and in assay [2] was “inactive” in each case.

On to `N[C@@H](CSSC[C@H](N)C(=O)NCCO)C(=O)NCCO`, for which, in assay [3], the EC2 came out at 2.02 µM. Besides, the fold change (FC) in assay [4] is 3.2.

Turning to `CN[C@@H](CSSC[C@H](NC)C(=O)NC1CC1)C(=O)NC1CC1`, the inhibition entry in assay [1] and in assay [2] was “inactive” throughout.

In the case of `CN[C@@H](CSSC[C@H](NC)C(=O)NCCO)C(=O)NCCO`, the inhibition entry in assay [1] and in assay [2] was “inactive” each time.

In the case of `N[C@@H](CSSC[C@H](N)C(=O)N1CCCCC1)C(=O)N1CCCCC1`, the EC2 in assay [3] came to 1.59 µM. Besides, the fold change (FC) in assay [4] stood at 4.

As for `COC(=O)[C@@H](N)CSSC[C@H](N)C(=O)OC`, in assay [3], the EC2 was 6.37 µM.

`CN[C@@H](CSSC[C@H](NC)C(=O)N1CCCC1)C(=O)N1CCCC1`: the inhibition entry in assay [1] and in assay [2] was “inactive” in each case.

Consider `N[C@@H](CSSC[C@H](N)C(=O)N1CCOCC1)C(=O)N1CCOCC1`, for which, in assay [3], the EC2 was 0.86 µM. The fold change (FC) in assay [4] came to 7.4.

Take `CN[C@@H](CSSC[C@H](NC)C(=O)N1CCCCC1)C(=O)N1CCCCC1`: the inhibition entry in assay [1] and in assay [2] was “inactive” each time.

Consider `N[C@@H](CSSC[C@H](N)C(=O)NC1CC1)C(=O)NC1CC1`, for which the EC2 in assay [3] came to 3.53 µM. Further, in assay [4], the fold change (FC) worked out at 1.8.

`CN[C@@H](CSSC[C@H](NC)C(=O)N(C)C)C(=O)N(C)C`: the inhibition result in assay [1] and in assay [2] was “inactive” each time.

For the compound `CN[C@@H](CSSC[C@H](NC)C(=O)N1CCOCC1)C(=O)N1CCOCC1`, the inhibition entry in assay [1] and in assay [2] was “inactive” throughout.

On to `CN1CCN(C(=O)[C@@H](N)CSSC[C@H](N)C(=O)N2CCN(C)CC2)CC1`, for which, in assay [3], the EC2 came out at 0.26 µM. The fold change (FC) in assay [4] was 24.5.
